From ChEMBL document CHEMBL1177787, “In vitro and in vivo antimalarial evaluation of semi-synthetic derivatives of gomphostenin” (Bioorg Med Chem Lett, 2010)

What was measured:
Plasmodium falciparum [1] = assay: Antiplasmodial activity against chloroquine-sensitive Plasmodium falciparum MRC2 infected in human erythrocytes after 24 hrs by Giemsa staining; format: functional, organism-based; conditions: MRC2, 24 h
Outline: (§1)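 Parasites grown in human B(+) erythrocytes in RPMI-1640 with 25 mM HEPES, 10% human AB(+) serum, 0.2% sodium bicarbonate, 5% CO2. Ring-stage cultures synchronized, parasitemia set to 1–1.5% with fresh RBC. Twofold serial dilutions (ethanol stock, final ethanol ≤0.5%), duplicate wells, 37 °C for 24 h. Giemsa smears: schizonts per 100 asexual parasites; inhibition = (1 − Nt/Nc) × 100; IC50 derived.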

Plasmodium falciparum [2] = assay: Antiplasmodial activity against chloroquine-resistant Plasmodium falciparum RKL9 after 24 hrs by Giemsa staining; format: functional, organism-based; conditions: RKL9, 24 h; outline: as §1
Plasmodium berghei [3] = assay: Antimalarial activity against chloroquine-sensitive Plasmodium berghei ANKA infected in Swiss mice (Mus musculus) assessed as parasitaemia at 150 mg/kg, perorally for 4 days measured on day 5; format: functional; conditions: route oral
Outline: (§2)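 Four-day suppressive test: Swiss albino mice inoculated i.p. on day 0 with 0.2 ml infected blood carrying about 1 × 10⁷ P. berghei ANKA parasitized RBC. Compounds suspended in saline with 0.5% Tween-80 and given orally from shortly after inoculation, day 0–3. Groups of five mice; the vehicle group was the negative control. Tail-blood thin films were read on day 4 (fifth day), counting parasitized cells per 600 erythrocytes.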

Plasmodium berghei [4] = assay: Antimalarial activity against chloroquine-sensitive Plasmodium berghei ANKA infected in Swiss mice (Mus musculus) assessed as parasitaemia at 100 mg/kg, perorally for 4 days measured on day 5; format: functional; conditions: route oral; outline: as §2
Plasmodium berghei [5] = assay: Antimalarial activity against chloroquine-sensitive Plasmodium berghei ANKA infected in Swiss mice (Mus musculus) assessed as parasitaemia at 50 mg/kg, perorally for 4 days measured on day 5; format: functional; conditions: route oral; outline: as §2
Plasmodium berghei [6] = assay: Antimalarial activity against chloroquine-sensitive Plasmodium berghei ANKA infected in Swiss mice (Mus musculus) assessed as suppression of parasitaemia at 150 mg/kg, perorally for 4 days measured on day 5 relative to control; format: functional; conditions: route oral; outline: as §2
Plasmodium berghei [7] = assay: Antimalarial activity against chloroquine-sensitive Plasmodium berghei ANKA infected in Swiss mice (Mus musculus) assessed as suppression of parasitaemia at 100 mg/kg, perorally for 4 days measured on day 5 relative to control; format: functional; conditions: route oral; outline: as §2
Plasmodium berghei [8] = assay: Antimalarial activity against chloroquine-sensitive Plasmodium berghei ANKA infected in Swiss mice (Mus musculus) assessed as suppression of parasitaemia at 50 mg/kg, perorally for 4 days measured on day 5 relative to control; format: functional; conditions: route oral; outline: as §2
Plasmodium berghei [9] = assay: Antimalarial activity against chloroquine-sensitive Plasmodium berghei ANKA infected in Swiss mice (Mus musculus) assessed as parasitaemia at 5 mg/kg, perorally for 4 days measured on day 5; format: functional; conditions: route oral; outline: as §2
Plasmodium berghei [10] = assay: Antimalarial activity against chloroquine-sensitive Plasmodium berghei ANKA infected in Swiss mice (Mus musculus) assessed as suppression of parasitaemia at 5 mg/kg, perorally for 4 days measured on day 5 relative to control; format: functional; conditions: route oral; outline: as §2

SMILES | IC50 (Plasmodium falciparum [1]) [µM] | IC50 (Plasmodium falciparum [2]) [µM] | further results
CC1=CC(=O)C[C@H]2[C@](C)(CCC3=CCOC3=O)[C@H](COC(=O)C(C)(C)C)CC[C@]12C | 78.5 | 84.9 | 
CC1=CC(=O)C[C@H]2[C@](C)(CCC3=CCOC3=O)[C@H](COC(=O)OCc3ccccc3)CC[C@]12C | 42.2 | 43.9 | 
CC1=CC(=O)C[C@H]2[C@](C)(CCC3=CCOC3=O)[C@H](COS(C)(=O)=O)CC[C@]12C | 69.9 | 73.3 | 
CC1=CC(=O)C[C@H]2[C@](C)(CCC3=CCOC3=O)[C@H](COCc3ccc(C(F)(F)F)cc3)CC[C@]12C | 4.8 | 4.4 | Activity (Plasmodium berghei [3]): 11.5%; Activity (Plasmodium berghei [4]): 12.4%; Activity (Plasmodium berghei [5]): 17.5%; inhibition in vivo at 150 mg/kg (Plasmodium berghei [6]): 65.9%; inhibition in vivo at 100 mg/kg (Plasmodium berghei [7]): 63.2%; inhibition in vivo at 50 mg/kg (Plasmodium berghei [8]): 48.4%
CC1=CC(=O)C[C@H]2[C@](C)(CCC3=CCOC3=O)[C@H](COCc3ccc(Cl)cc3)CC[C@]12C | 14 | 18.8 | 
CCN(CC)CCCC(C)Nc1ccnc2cc(Cl)ccc12.O=P(O)(O)O.O=P(O)(O)O (configuration not stated) [CHLOROQUINE PHOSPHATE] |  |  | Activity (Plasmodium berghei [9]): 1.07%; inhibition in vivo at 5 mg/kg (Plasmodium berghei [10]): 96.8%
COC[C@@H]1CC[C@]2(C)C(C)=CC(=O)C[C@H]2[C@]1(C)CCC1=CCOC1=O | 94.4 | 88.9 | 
CC1=CC(=O)C[C@H]2[C@](C)(CCC3=CCOC3=O)[C@H](COCc3ccc(F)cc3)CC[C@]12C | 8.3 | 8.1 | Activity (Plasmodium berghei [3]): 10.3%; Activity (Plasmodium berghei [4]): 22.3%; Activity (Plasmodium berghei [5]): 26.4%; inhibition in vivo at 150 mg/kg (Plasmodium berghei [6]): 69.4%; inhibition in vivo at 100 mg/kg (Plasmodium berghei [7]): 33.2%; inhibition in vivo at 50 mg/kg (Plasmodium berghei [8]): 21.7%
CC1=CC(=O)C[C@H]2[C@](C)(CCC3=CCOC3=O)[C@H](COS(=O)(=O)c3ccc(C)cc3)CC[C@]12C | 26.1 | 45.8 | 
COc1ccc(COC(=O)OC[C@@H]2CC[C@]3(C)C(C)=CC(=O)C[C@H]3[C@]2(C)CCC2=CCOC2=O)cc1 | 37.6 | 47.7 | 
